This is an account of results in ChEMBL document CHEMBL1155469, “Peptide nucleic acids conjugated to short basic peptides show improved pharmacokinetics and antisense activity in adipose tissue” (J Med Chem, 2010).

For data set [1], the system named is Mus musculus. Nature of the data set: Inhibition of PTEN expression in Balb/C mouse kidney assessed as increase in mRNA levels at 2.5 to 12.5 mg/kg, ip administered BID for 5 days measured 48 hrs after last dose […]. The class given is functional, organism-based. Put shortly: (§1)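 Male Balb/c mice, n=4 per group, dosed i.p. in PBS and sacrificed 48 h after last dose. Liver, kidney and adipose tissue homogenised at once in 4 M guanidine isothiocyanate, 25 mM EDTA, 50 mM Tris-HCl pH 6. RNA purified on columns and run by fluorescence-based quantitative RT-PCR. Target transcript levels normalised to cyclophilin A and expressed relative to saline-treated controls.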
For orientation: Immunoblotting shows a protein as a band on a membrane.

The subject of data set [2] is Mus musculus. Nature of the data set: Inhibition of PTEN expression in Balb/C mouse liver assessed as increase in mRNA levels at 2.5 to 12.5 mg/kg, ip administered BID for 5 days measured 48 hrs after last dose […]. The class given is functional, organism-based. An outline of the steps: as §1
For data set [3], the system named is Mus musculus. Briefly: Acute toxicity in Balb/C mouse assessed as change in organ weight at 2.5 to 12.5 mg/kg, ip administered BID for 5 days measured 48 hrs after last dose. The class given is organism-based. The arrangement: dose 2.5-12.5 mg/kg, route intraperitoneal. Conditions: in vivo. Put shortly: (§2)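 Male Balb/c mice aged 6–8 weeks, n=4 per group, dosed i.p. with compound suspended in PBS and filter sterilized, 10 ul/g body weight. Body weight tracked throughout the live phase. Under isoflurane anaesthesia, terminal cardiac-puncture bleed; serum taken for transaminases and other chemistries. Sacrifice by cervical dislocation 48 h after last dose, with liver and spleen weighed at necropsy. Kidneys examined by histopathology.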

Data set [4] has as its system Mus musculus. Nature of the data set: Acute toxicity in Balb/C mouse assessed as change in body weight at 2.5 to 12.5 mg/kg, ip administered BID for 5 days measured 48 hrs after last dose. Format: organism-based. The arrangement: dose 2.5-12.5 mg/kg, route intraperitoneal. The note with it: in vivo. An outline of the steps:
as §2

Data set [5] concerns Mus musculus. Nature of the data set: Acute toxicity in Balb/C mouse assessed as change in serum chemistry at 2.5 to 12.5 mg/kg, ip administered BID for 5 days measured 48 hrs after last dose. Format: organism-based. The arrangement: dose 2.5-12.5 mg/kg, route intraperitoneal. Conditions: in vivo. Put shortly:
as §2

Data set [6] has as its system Mus musculus. Briefly: Inhibition of PTEN expression in Balb/C mouse adipose tissue assessed as increase in mRNA levels at 2.5 to 12.5 mg/kg, ip administered BID for 5 days measured 48 hrs after last dose by […]. Format: functional, organism-based. An outline of the steps: as §1

Calls of active or inactive are those of the source. No cut-off for these calls is given here.

For `Cc1cn(CC(=O)N(CCNC(=O)CN(CCNC(=O)[C@H](CCCNC(=N)N)N(CCNC(=O)[C@H](CCCNC(=N)N)NC(=O)[C@H](CCCCNC(=N)N)NC(=O)[C@H](Cc2ccccc2)NC(=O)[C@H](CCCCNC(=N)N)NC(=O)[C@H](CCCCNC(=N)N)NC(=O)[C@H](CCCCNC(=N)N)NC(=O)[C@H](C)NC(=O)[C@H](CCCNC(=N)N)NC(=O)[C@H](CCCCNC(=N)N)NC(=O)[C@H](Cc2ccccc2)NC(=O)[C@H](C)NC(=O)[C@H](CCCNC(=N)N)NC(=O)[C@H](CCCCNC(=N)N)NC(=O)CN)C(=O)Cn2cc(C)c(=O)[nH]c2=O)C(=O)Cn2ccc(N)nc2=O)CC(=O)NCCN(CC(=O)NCCN(CC(=O)NCCN(CC(=O)NCCN(CC(=O)NCCN(CC(=O)NCCN(CC(=O)NCCN(CC(=O)NCCN(CC(=O)NCCN(CC(=O)NCCN(CC(=O)NCCN(CC(=O)NCCN(CC(=O)NCCN(CC(=O)N[C@@H](CCCCN)C(N)=O)C(=O)Cn2cnc3c(N)ncnc32)C(=O)Cn2ccc(N)nc2=O)C(=O)Cn2cnc3c(N)ncnc32)C(=O)Cn2cc(C)c(=O)[nH]c2=O)C(=O)Cn2ccc(N)nc2=O)C(=O)Cn2cc(C)c(=O)[nH]c2=O)C(=O)Cn2cnc3c(N)ncnc32)C(=O)Cn2ccc(N)nc2=O)C(=O)Cn2cnc3c(N)ncnc32)C(=O)Cn2ccc(N)nc2=O)C(=O)Cn2cnc3c(=O)[nH]c(N)nc32)C(=O)Cn2cnc3c(N)ncnc32)C(=O)Cn2ccc(N)nc2=O)c(=O)[nH]c1=O`, the outcome with Mus musculus [1], in the data set with Mus musculus [2] and with Mus musculus [6] was inactive. In addition, the Activity entry in the data set with Mus musculus [3], in the data set with Mus musculus [4] and in the data set on Mus musculus [5] was “Non-toxic” each time.
